# CHRM5 agonist – CHRM5 agonism in calcium assay; activation, % at 3 µM; P08912; CHO-K1 hM5 cells, Fluo-8 calcium fluorescence; 0% DMSO wells, 100% maximal acetylcholine response; 360,000 tested, 0.19% active;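 active means activation above the run's mean over test compounds plus 3 SD, cut at about 23% in these data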;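 further: signal is peak over basal fluorescence ratio across the kinetic read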
# M4 ag – agonists of human muscarinic M4 receptor (CHRM4); 360,000 tested, 0.14% active; CHO-K1 hM4/Gqi5, Fluo-8 calcium fluorescence; vehicle 0%, full acetylcholine response 100%; P08173; activation, % at 3 µM;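 active means activation above the run mean over all test wells plus 3 SD, cut at about 32% in these data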;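 further: peak over basal fluorescence ratio per well then scaled between controls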
# Target sequence (P08173 whole entry, looked up): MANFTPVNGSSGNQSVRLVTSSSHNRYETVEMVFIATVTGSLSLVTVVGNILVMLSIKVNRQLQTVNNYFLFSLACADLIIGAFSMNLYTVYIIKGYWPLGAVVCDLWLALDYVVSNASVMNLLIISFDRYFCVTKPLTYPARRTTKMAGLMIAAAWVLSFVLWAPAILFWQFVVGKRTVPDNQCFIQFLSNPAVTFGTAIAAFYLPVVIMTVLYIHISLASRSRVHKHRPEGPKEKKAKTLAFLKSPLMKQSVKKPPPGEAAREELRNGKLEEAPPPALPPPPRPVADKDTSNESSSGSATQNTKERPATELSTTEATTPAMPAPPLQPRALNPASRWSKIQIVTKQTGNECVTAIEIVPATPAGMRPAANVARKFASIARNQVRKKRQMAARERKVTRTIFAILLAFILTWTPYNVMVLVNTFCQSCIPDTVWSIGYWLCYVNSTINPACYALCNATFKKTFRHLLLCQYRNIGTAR
# CHRM5 PAM – potentiates acetylcholine response at human M5 receptor. P08912. CHO-K1 hM5, Fluo-8 calcium, ACh EC20 PAM; 0% = ACh EC20, 100% = ACh EC100. activation, % at 3 µM. 360,000 tested, 0.3% active;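 active means activation above the run cutoff, the mean activation of all test compounds plus 3 SD, cut at about 18% in these data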
#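 Assay system: CHO-K1 hM5 cells / Incubation: Fluo-8 loading 80 min at 37 °C plus 30 min room temperature / Technique: Fluo-8 calcium dye fluorescence, kinetic read / Repeats: single replicate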
# M4 PAM – positive allosteric modulators of human muscarinic M4 receptor; P08173; CHO-K1 hM4/Gqi5, Fluo-8 calcium fluorescence, ACh EC20; 0% = ACh EC20, 100% = maximal ACh; activation, % at 3 µM; 360,000 tested, 0.4% active; AID 624126;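 active means activation above its plate's cutoff, the mean activation of sample wells plus 3 SD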
# M4 antag – blocks acetylcholine activation of human M4 receptor. P08173. CHO-hM4 cells, ACh EC80, Fluo-8 calcium fluorescence. AID 624125. inhibition, % at 3 µM. 360,000 tested, 0.73% active;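 active means inhibition above its plate's cutoff, the mean inhibition of sample wells plus 3 SD, cut at about 27% in these data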
# M5 antag – CHRM5 antagonism in calcium assay. P08912. CHO-hM5 cells, Fluo-8 calcium fluorescence, ACh EC80. inhibition, % at 3 µM. 360,000 tested, 0.59% active. AID 624040;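 active means inhibition above a per-plate cutoff, the mean of that plate's test compounds plus 3 SD, cut at about 27% in these data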
# Hits are given with their value; – = inactive. In the library only some 1.9% were active in any assay of this set; here they are far more common.
SMILES,CHRM5 agonist,M4 ag,CHRM5 PAM,M4 PAM,M4 antag,M5 antag
CCN(C(=O)C1CCN(c2nc(-c3ccc(OC)cc3)no2)CC1)c1ccc(OC)cc1,–,–,–,–,–,28
Cc1ccc(-c2csc(NC(=O)c3ccc4c(=O)n5c(nc4c3)CCCCC5)n2)cc1,–,–,–,23,–,–
NC(=O)c1nsc(C(=O)N(CC(=O)NCc2ccccc2)c2ccc(F)cc2)c1N,–,–,–,–,–,–
CN(C)CCN(Cc1ccco1)c1ccccn1,–,–,–,–,–,–
CC1(C(=O)NS(=O)(=O)C2CC2)CCN(C(=O)COCc2ccccc2)C1 (stereo unspecified),–,–,–,–,–,–
CCOC(=O)[C@]12CCC=C1N(Cc1ccc(Cl)cc1Cl)C(=O)[C@H](CC(=O)NCC13CC4CC(CC(C4)C1)C3)C2,–,–,–,–,–,–
CCOC(=O)C1=C[C@@H](CC)N(S(=O)(=O)c2ccc(C)cc2)[C@H]1c1ccccc1,–,–,–,–,–,–
Cc1ccc(S(=O)(=O)N2CCCCC2)cc1NC(=O)CSc1nncn1-c1ccccc1,–,–,23,–,–,–
Cn1cccc1C(=O)NCC1COc2ccccc2O1 (stereo unspecified),–,–,–,–,–,–
O=C(Cn1nnc(-c2ccccc2NC(=O)c2cccs2)n1)Nc1ccccc1,–,–,21,–,–,–
COc1cc(C(=O)NC2CC(C)(C)Cc3c2cnn3-c2ccccc2)cc(OC)c1OC (stereo unspecified),–,–,–,–,–,–
O=[N+]([O-])c1c(Nc2cccc(O)c2)cc(Cl)c2nonc12,–,–,–,–,60,–
O=C1CCCN1CCCNCC(O)c1ccccc1 (stereo unspecified),–,–,–,–,–,–
O=C(CCCCCn1c(=S)[nH]c2cc3c(cc2c1=O)OCO3)N1CCN(Cc2ccccc2)CC1,–,–,–,–,–,–
CCCc1cc(=O)[nH]c(SCC(=O)NCC2COc3ccccc3O2)n1 (stereo unspecified),–,–,–,–,–,–
NC(=O)CSc1nc(O)cc(=O)n1-c1ccccc1,–,–,–,17,–,–
Cc1ccc(NC(=O)c2ccc(NC(=O)C3CCCCC3C(=O)O)cc2)cc1 (stereo unspecified),–,–,–,–,–,–
Cc1ccc(N(CC(=O)NC2CC3CCC2C3)S(C)(=O)=O)cc1C (stereo unspecified),–,–,–,27,–,–
O=C(O)c1ccccc1C(=O)Nc1nc(-c2ccc3ccccc3c2)cs1,–,–,–,24,–,–
CC(=O)c1cccc(NC(=O)/C(=C\c2cccnc2)NC(=O)c2ccccc2)c1,–,–,–,–,29,–
CN1CCN(C2=Cc3ccccc3Sc3cc(F)c(Cl)cc32)CC1,–,–,–,–,29,–
CN1CCC(=C2c3ccccc3CC(=O)c3sccc32)CC1,–,–,–,–,72,98
O=S(=O)(Nc1ccc(-c2csc(-c3ccccc3)n2)cc1)c1ccc(F)cc1,–,–,–,31,–,–
OC(Cn1cncn1)(c1ccc(F)cc1)c1ccc(Cl)cc1 (stereo unspecified),–,–,–,–,–,–
CCOC(=O)c1c(C)nsc1NC(=O)C1CCCCC1,–,–,–,14,–,–
SMILES,CHRM5 agonist,M4 ag,CHRM5 PAM,M4 PAM,M4 antag,M5 antag
COc1ccc(C/C(C)=N/NC(=O)c2cccnc2)cc1,–,–,19,33,–,–
Cc1cccc(S(=O)(=O)Nc2cc(Cl)ccc2N2CCOCC2)c1,–,–,–,–,–,–
Cc1ccccc1OCC(=O)OCC(=O)NCCc1ccccc1,–,–,–,–,–,–
O=C(COc1ccc([N+](=O)[O-])cc1)Nc1cccc2nsnc12,–,–,–,–,–,–
O=C(c1c(F)cccc1F)N1CCCC(c2nc(-c3ccc(Cl)cc3)no2)C1 (stereo unspecified),–,–,–,–,–,28
C/C(=N/NC(=O)CNC(=O)c1ccccc1)c1ccc(C)cc1,–,–,–,–,–,–
CCN1/C(=C2\C(=O)N(c3ccccc3)N=C2C)C=Cc2cc(C)ccc21,39,–,–,–,–,–
COc1ccc(N2CCN(C(=O)COC(=O)/C=C/c3ccc(OC(F)F)cc3)CC2)cc1,–,–,–,23,–,–
COc1ccccc1C(=O)Nc1ccc2c(c1)nc(CN1CCN(C(C)=O)CC1)n2C,–,–,–,–,27,–
Cc1nc2nc(C)n(CCN3CCOCC3)c(=O)c2c(-c2cccc([N+](=O)[O-])c2)c1C(=O)CCCCCCCCCCN1CCC(c2ccccc2)(c2ccccc2)CC1,–,–,–,–,95,96
Cc1cc(C)c2c(N)c(C(=O)NC3CC3)sc2n1,–,56.1,–,34.0,66.8,–
CC1OC(CC(=O)O)CC2=C1C(=O)c1c(O)cccc1C2=O (stereo unspecified),–,–,–,–,35.8,49.2
O=C(CSc1n[nH]c(=O)n1-c1cccnc1)N1CCOCC1,–,–,20,–,–,–
CCC(c1ccccc1)c1noc(CCN(CC)CC)n1 (stereo unspecified),–,–,–,–,59,59
O=C(NC(c1ccccc1)c1ccsc1)C1CCN(CCOc2ccc(Cl)cc2Cl)CC1 (stereo unspecified),–,–,–,–,–,–
CC1(c2ccc(OC(F)F)cc2)NC(=O)N(/N=C/c2c(O)ccc3ccccc23)C1=O (stereo unspecified),–,–,–,20,–,–
N#Cc1ccccc1S(=O)(=O)N1CCN(CC(=O)NCC2(N3CCOCC3)CCCCC2)CC1,–,–,–,–,–,–
CC(OCCN1CCCC1)(c1ccc(F)cc1)c1ccc(F)cc1,–,–,–,–,47,36
N#Cc1ccc(OCC(=O)N/N=C2\CCc3ccccc32)cc1,–,–,18,–,–,–
Cc1oc(C(C)(C)C)cc1C(=O)NCc1ccc2c(c1)OCO2,–,–,–,–,–,–
Cc1cc(C)nc(NS(=O)(=O)c2ccc(NC(=O)C(C)C)cc2)n1,–,–,–,–,62,–
Cc1cc(C)c2sc(NNC(=O)C3COc4ccccc4O3)nc2c1 (stereo unspecified),–,–,–,16,–,–
CC(=O)NS(=O)(=O)c1ccc(NC(=O)CSc2ccc(C)cc2)cc1,–,–,–,19,–,–
CC(C)Oc1cccc(C(=O)NC(=S)Nc2ccc(N3CCN(C)CC3)cc2)c1,–,–,–,–,39,–
O=C(c1ccc(S(=O)(=O)Nc2ccccc2)cc1)N1CCCC(C(F)(F)F)C1 (stereo unspecified),36,–,–,–,–,–
N#CCCCCN1CCCC1,–,–,–,–,–,–
Cc1cccc(N2CCN(C(=O)c3ccc(NS(=O)(=O)c4c(C)noc4C)cc3)CC2)c1C,–,–,–,–,–,–

# Assay outcomes (PubChem)
